Shown are actives, neighbours in structure and some others; about 1.8% of the full set was active somewhere.
CHRM4 antagonist: CHRM4 antagonism in calcium assay; CHO-hM4 cells, ACh EC80, Fluo-8 calcium fluorescence; 360,000 tested, 0.73% active; inhibition, % at 3 µM; P08173;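 active = inhibition above its plate's cutoff, the mean inhibition of sample wells plus 3 SD, cut at about 27% in these data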;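 also: 0% = acetylcholine EC80 with DMSO and 100% = DMSO without agonist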
Target sequence (P08173 whole entry, looked up): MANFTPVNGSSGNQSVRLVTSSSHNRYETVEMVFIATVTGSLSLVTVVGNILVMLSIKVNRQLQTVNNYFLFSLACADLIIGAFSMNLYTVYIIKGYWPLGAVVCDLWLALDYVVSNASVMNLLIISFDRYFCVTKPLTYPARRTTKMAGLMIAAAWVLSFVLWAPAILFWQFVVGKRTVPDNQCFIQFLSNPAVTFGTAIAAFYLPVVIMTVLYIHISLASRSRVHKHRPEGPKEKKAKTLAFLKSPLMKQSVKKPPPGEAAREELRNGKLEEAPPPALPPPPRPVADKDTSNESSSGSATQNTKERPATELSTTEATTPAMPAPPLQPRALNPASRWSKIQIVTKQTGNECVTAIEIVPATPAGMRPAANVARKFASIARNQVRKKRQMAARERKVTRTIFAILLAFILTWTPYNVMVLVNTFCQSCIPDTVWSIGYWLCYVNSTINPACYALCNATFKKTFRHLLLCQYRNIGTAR
M5 antag: antagonists of human muscarinic M5 receptor (CHRM5) | CHO-hM5 cells, Fluo-8 calcium fluorescence, ACh EC80 | inhibition, % at 3 µM | 360,000 tested, 0.59% active | AID 624040;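 active = inhibition above a per-plate cutoff, the mean of that plate's test compounds plus 3 SD, cut at about 27% in these data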;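 also: 0% = acetylcholine EC80 with DMSO and 100% = DMSO without agonist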
CHRM4 PAM: CHRM4 positive allosteric modulation. P08173. CHO-K1 hM4/Gqi5, Fluo-8 calcium fluorescence, ACh EC20; 0% = ACh EC20, 100% = maximal ACh. activation, % at 3 µM. 360,000 tested, 0.4% active. AID 624126;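 active = activation above its plate's cutoff, the mean activation of sample wells plus 3 SD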
CHRM5 agonist: agonists of human muscarinic M5 receptor (CHRM5) | 360,000 tested, 0.19% active | P08912 | activation, % at 3 µM | CHO-K1 hM5 cells, Fluo-8 calcium fluorescence; 0% DMSO wells, 100% maximal acetylcholine response;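 active = activation above the run's mean over test compounds plus 3 SD, cut at about 23% in these data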;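 also: signal is peak over basal fluorescence ratio across the kinetic read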
CHRM5 PAM: positive allosteric modulators of human muscarinic M5 receptor | P08912 | 360,000 tested, 0.3% active | activation, % at 3 µM | CHO-K1 hM5, Fluo-8 calcium, ACh EC20 PAM; 0% = ACh EC20, 100% = ACh EC100;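 active = activation above the run cutoff, the mean activation of all test compounds plus 3 SD, cut at about 18% in these data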
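Replicates: One well per compound, no replicates | System: Human M5 receptor in CHO-K1 cells | Benchmarks: Low control EC20 acetylcholine (0%), high control EC100 acetylcholine (100%) | Probe or stimulus: Acetylcholine, EC20 level | Times: Fluo-8 loading 80 min at 37 °C plus 30 min room temperature | Signal: Intracellular calcium via Fluo-8 fluorescence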
M4 ag: agonists of human muscarinic M4 receptor (CHRM4) | P08173 | CHO-K1 hM4/Gqi5, Fluo-8 calcium fluorescence; vehicle 0%, full acetylcholine response 100% | activation, % at 3 µM | 360,000 tested, 0.14% active | AID 624127;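 active = activation above the run mean over all test wells plus 3 SD, cut at about 32% in these data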;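 also: peak over basal fluorescence ratio per well then scaled between controls; 0% = DMSO wells and 100% = acetylcholine at EC100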
* = called active by the depositor.

`CN1CC(=O)N(CC(=O)NCc2ccc(F)cc2)c2ccccc2C1=O` gave CHRM4 antagonist -6, M5 antag -1, CHRM4 PAM 7, CHRM5 agonist -4, CHRM5 PAM 7 and M4 ag 1.
CC(=O)Nc1cccc(-c2csc(C(O)c3cccc(Cl)c3)n2)c1 (configuration not stated) was read as CHRM4 antagonist -2, M5 antag 1, CHRM4 PAM -6, CHRM5 agonist 3, CHRM5 PAM -5 and M4 ag 17.
For CCCC(CCC)C(=O)OC1C[C@H]2CC[C@@H](C1)[N+]2(C)C (some centres not stated) the results were CHRM4 antagonist 99*, M5 antag 98*, CHRM4 PAM -18, CHRM5 agonist -1, CHRM5 PAM -18 and M4 ag 0.
COc1ccc(NC(=O)c2cccnc2Nc2ccc(OC)cc2)cc1 was read as CHRM4 antagonist 52*, M5 antag 4, CHRM4 PAM -17, CHRM5 agonist -4, CHRM5 PAM 0 and M4 ag 2.
`CCOC(=O)c1cc(-c2cccs2)[nH]n1` gave CHRM4 antagonist 14, M5 antag 16, CHRM4 PAM 27, CHRM5 agonist -2, CHRM5 PAM -14 and M4 ag 0.
For O=C(COC(=O)C1(c2ccccc2)CCCC1)N1CCNC1=O the results were CHRM4 antagonist -5, M5 antag 3, CHRM4 PAM 5, CHRM5 agonist -6, CHRM5 PAM 5 and M4 ag 1.
Screening O=C(Nc1ccccc1C(=O)O)c1cc(S(=O)(=O)N2CCOCC2)c(Br)s1 returned CHRM4 antagonist -8, M5 antag -13, CHRM4 PAM 16*, CHRM5 agonist 1, CHRM5 PAM 18* and M4 ag -1.
Clc1ccc(N2O[C@H]3C=C[C@@H]2C3)nc1 was read as CHRM4 antagonist -4, M5 antag -11, CHRM4 PAM 1, CHRM5 agonist 3, CHRM5 PAM 3 and M4 ag 2.
`COc1cccc(Cn2nnc(C(=O)Nc3cc(C)ccc3OC)c2N)c1` gave CHRM4 antagonist -13, M5 antag 2, CHRM4 PAM 18*, CHRM5 agonist -2, CHRM5 PAM -6 and M4 ag 0.
For CC(C)COC(=O)N1CCCCC1c1cc(C(=O)NC(C)C)no1 (configuration not stated) the results were CHRM4 antagonist -10, M5 antag 6, CHRM4 PAM 4, CHRM5 agonist -3, CHRM5 PAM -2 and M4 ag 1.
For CC(C)=CCC[C@H](C)CC1Cc2[nH]c(=S)[nH]c(=O)c2C(c2ccc(Cl)cc2)O1 (some centres not stated) the results were CHRM4 antagonist -20, M5 antag -10, CHRM4 PAM 13, CHRM5 agonist 1, CHRM5 PAM -8 and M4 ag 0.
`COc1ccc(Cl)cc1-c1cc(C(=O)Nc2ccc(C)c(NS(C)(=O)=O)c2)[nH]n1` gave CHRM4 antagonist 2, M5 antag 6, CHRM4 PAM -8, CHRM5 agonist 2, CHRM5 PAM -6 and M4 ag 16.
N#Cc1c(N)c(C#N)c(-c2ccc3c(c2)OCO3)c2c1CCCC2 was read as CHRM4 antagonist 1, M5 antag -18, CHRM4 PAM 39*, CHRM5 agonist -3, CHRM5 PAM 23* and M4 ag 0.
For O=C(O)C1CCCCC1C(=O)NCc1ccc(F)cc1 (configuration not stated) the results were CHRM4 antagonist -1, M5 antag -2, CHRM4 PAM 34*, CHRM5 agonist 2, CHRM5 PAM 4 and M4 ag 0.
`COC(=O)c1ccc(NC(=O)Nc2ccc(F)cc2)cc1` gave CHRM4 antagonist 13, M5 antag 21, CHRM4 PAM -9, CHRM5 agonist 6, CHRM5 PAM -17 and M4 ag 14.
COc1ccc(N2C(=O)CSC23C(=O)N2CCCc4cccc3c42)cc1 (configuration not stated) was read as CHRM4 antagonist 75*, M5 antag 52*, CHRM4 PAM -28, CHRM5 agonist -6, CHRM5 PAM -18 and M4 ag 1.
O=C(COc1ccc(Br)cc1)N1CCOCC1 was read as CHRM4 antagonist -11, M5 antag -19, CHRM4 PAM 4, CHRM5 agonist 0, CHRM5 PAM 18* and M4 ag 1.
CCCCCn1c(=O)[nH]c2cc(C(=O)NCCc3ccc(OC)c(OC)c3)ccc2c1=O was read as CHRM4 antagonist -4, M5 antag -5, CHRM4 PAM 1, CHRM5 agonist -1, CHRM5 PAM 9 and M4 ag 0.
`O=S(=O)(c1cccc2cnccc12)N1CCCNCC1` gave CHRM4 antagonist -2, M5 antag 4, CHRM4 PAM -3, CHRM5 agonist -1, CHRM5 PAM -4 and M4 ag 1.
`CN(C)CC(=O)N[C@@H]1CC[C@@H](CC(=O)NCCN2CCCCC2)O[C@@H]1CO` gave CHRM4 antagonist -9, M5 antag -18, CHRM4 PAM 3, CHRM5 agonist 0, CHRM5 PAM 20* and M4 ag 1.
CC1(C(=O)NS(=O)(=O)c2ccc(Cl)cc2)CCN1C(=O)c1cccc(F)c1 (configuration not stated) was read as CHRM4 antagonist 0, M5 antag -4, CHRM4 PAM -3, CHRM5 agonist -1, CHRM5 PAM 0 and M4 ag 1.
For COc1ccc(OC)c(S(=O)(=O)N2CCCC(C)C2)c1 (configuration not stated) the results were CHRM4 antagonist -6, M5 antag -10, CHRM4 PAM 28*, CHRM5 agonist -2, CHRM5 PAM 10 and M4 ag 0.
CC(=O)c1ccc2c(c1)N(C)c1ccccc1S2 was read as CHRM4 antagonist 8, M5 antag 2, CHRM4 PAM 5, CHRM5 agonist -3, CHRM5 PAM 7 and M4 ag -1.
For Cc1ccc(CNc2ncc(-c3ccc4c(c3)OCO4)n2C)cc1 the results were CHRM4 antagonist 28*, M5 antag 5, CHRM4 PAM -28, CHRM5 agonist -7, CHRM5 PAM -12 and M4 ag 0.
For Cc1cccc(CSC(=N)N)c1 the results were CHRM4 antagonist 6, M5 antag 5, CHRM4 PAM 0, CHRM5 agonist -5, CHRM5 PAM -3 and M4 ag 1.
